Our source for the Activity, IC50 and inhibition values is ChEMBL document CHEMBL3860024, “New cinnamic - N-benzylpiperidine and cinnamic - N,N-dibenzyl(N-methyl)amine hybrids as Alzheimer-directed multitarget drugs with antioxidant, cholinergic, neuroprotective and neurogenic properties” (Eur J Med Chem, 2016).

Activity calls are given as the source filed them. No cut-off for these calls is given here.

Data set [1] in a line: Antioxidant activity assessed as AAPH free radical scavenging activity by measuring trolox equivalent by oxygen radical absorbance capacity method. The data set is classed as functional. In outline: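 Oxygen radical absorbance capacity (ORAC) assay with trolox as the standard. Fluorescence was read on a plate reader with 485-P excitation and 520-P emission filters. Values are expressed as trolox equivalents, mean ± SEM (n = 5).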

The target in data set [2] is T1, Cholinesterase (Homo sapiens, UniProt P06276). In words: Inhibition of human serum BuChE using butyrylthiocholine as substrate preincubated for 5 mins followed by substrate addition measured for 5 mins by Ellman's method. In outline: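 Spectrophotometric Ellman assay with butyrylcholinesterase from human serum, with donepezil as reference. IC50 is reported in µM as mean ± SEM, n = 5.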
T1 sequence (P06276 whole entry): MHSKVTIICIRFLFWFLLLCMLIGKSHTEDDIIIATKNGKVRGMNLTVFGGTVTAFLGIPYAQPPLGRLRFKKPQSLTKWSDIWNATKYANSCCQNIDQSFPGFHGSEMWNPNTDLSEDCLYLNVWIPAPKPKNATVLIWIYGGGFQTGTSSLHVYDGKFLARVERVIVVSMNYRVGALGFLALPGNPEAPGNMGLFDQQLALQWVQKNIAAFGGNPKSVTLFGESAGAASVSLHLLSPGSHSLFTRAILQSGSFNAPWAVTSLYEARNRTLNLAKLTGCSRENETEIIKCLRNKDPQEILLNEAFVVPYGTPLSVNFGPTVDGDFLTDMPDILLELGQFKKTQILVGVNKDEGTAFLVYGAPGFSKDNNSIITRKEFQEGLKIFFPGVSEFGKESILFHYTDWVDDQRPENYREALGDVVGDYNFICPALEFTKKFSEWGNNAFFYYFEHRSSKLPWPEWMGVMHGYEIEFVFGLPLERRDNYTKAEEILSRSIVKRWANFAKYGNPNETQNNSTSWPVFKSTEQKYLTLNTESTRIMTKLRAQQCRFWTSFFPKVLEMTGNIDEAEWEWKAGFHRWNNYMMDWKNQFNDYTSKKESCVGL

For data set [3], the target named is T2, Amine oxidase [flavin-containing] B (Homo sapiens, UniProt P27338).
T2 sequence (P27338 whole entry): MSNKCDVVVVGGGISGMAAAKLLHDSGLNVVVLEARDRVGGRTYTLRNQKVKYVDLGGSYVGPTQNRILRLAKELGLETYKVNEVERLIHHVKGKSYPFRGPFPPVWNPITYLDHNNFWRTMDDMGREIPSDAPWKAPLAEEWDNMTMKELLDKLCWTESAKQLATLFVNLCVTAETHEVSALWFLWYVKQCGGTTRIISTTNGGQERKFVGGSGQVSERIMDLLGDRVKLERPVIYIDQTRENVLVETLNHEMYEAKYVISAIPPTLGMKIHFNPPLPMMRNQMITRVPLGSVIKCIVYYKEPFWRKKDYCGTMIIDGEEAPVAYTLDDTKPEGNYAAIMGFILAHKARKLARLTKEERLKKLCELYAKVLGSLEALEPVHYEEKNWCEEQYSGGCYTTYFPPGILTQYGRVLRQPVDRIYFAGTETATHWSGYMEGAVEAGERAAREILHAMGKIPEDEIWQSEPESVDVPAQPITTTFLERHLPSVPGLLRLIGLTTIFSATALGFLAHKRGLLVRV
The experiment in a line: Inhibition of human recombinant MAOB at 100 uM using p-tyramine as substrate incubated for 15 mins by fluorimetric method. Particulars: 0.25 h. The procedure, abridged:
(§1)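 Recombinant hMAO-A or hMAO-B (baculovirus-infected BTI insect cells), amount set to oxidize 165 pmol p-tyramine/min, preincubated with compound 15 min at 37 °C. Reaction started with Amplex Red, 1 U/mL horseradish peroxidase and 1 mM p-tyramine. Resorufin fluorescence read at 37 °C (ex 545/em 590 nm), minus enzyme-free phosphate-buffer background.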

The target of data set [4] is T3, Acetylcholinesterase (Homo sapiens, UniProt P22303). The experiment in a line: Inhibition of human recombinant AChE using acetylthiocholine iodide as substrate preincubated for 5 mins followed by substrate addition measured for 5 mins by Ellman's method.
T3 sequence (P22303 whole entry): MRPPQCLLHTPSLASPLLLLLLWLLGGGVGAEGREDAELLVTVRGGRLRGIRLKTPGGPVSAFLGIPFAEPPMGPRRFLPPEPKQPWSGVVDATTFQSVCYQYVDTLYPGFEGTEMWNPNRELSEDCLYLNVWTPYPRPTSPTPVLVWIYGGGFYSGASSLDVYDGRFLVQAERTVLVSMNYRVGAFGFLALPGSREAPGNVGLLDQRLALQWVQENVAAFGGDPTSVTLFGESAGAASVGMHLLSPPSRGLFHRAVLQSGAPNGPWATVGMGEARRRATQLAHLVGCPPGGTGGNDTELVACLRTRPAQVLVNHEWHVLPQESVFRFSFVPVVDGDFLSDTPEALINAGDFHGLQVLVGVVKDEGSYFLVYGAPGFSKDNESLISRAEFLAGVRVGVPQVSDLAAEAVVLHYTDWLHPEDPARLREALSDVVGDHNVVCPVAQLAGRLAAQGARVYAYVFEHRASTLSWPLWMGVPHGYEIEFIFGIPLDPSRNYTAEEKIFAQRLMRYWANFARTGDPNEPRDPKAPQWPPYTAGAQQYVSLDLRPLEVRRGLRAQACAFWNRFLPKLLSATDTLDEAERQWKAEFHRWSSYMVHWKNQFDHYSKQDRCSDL
The target of data set [5] is T4, Amine oxidase [flavin-containing] A (Homo sapiens, UniProt P21397).
T4 sequence (P21397 whole entry): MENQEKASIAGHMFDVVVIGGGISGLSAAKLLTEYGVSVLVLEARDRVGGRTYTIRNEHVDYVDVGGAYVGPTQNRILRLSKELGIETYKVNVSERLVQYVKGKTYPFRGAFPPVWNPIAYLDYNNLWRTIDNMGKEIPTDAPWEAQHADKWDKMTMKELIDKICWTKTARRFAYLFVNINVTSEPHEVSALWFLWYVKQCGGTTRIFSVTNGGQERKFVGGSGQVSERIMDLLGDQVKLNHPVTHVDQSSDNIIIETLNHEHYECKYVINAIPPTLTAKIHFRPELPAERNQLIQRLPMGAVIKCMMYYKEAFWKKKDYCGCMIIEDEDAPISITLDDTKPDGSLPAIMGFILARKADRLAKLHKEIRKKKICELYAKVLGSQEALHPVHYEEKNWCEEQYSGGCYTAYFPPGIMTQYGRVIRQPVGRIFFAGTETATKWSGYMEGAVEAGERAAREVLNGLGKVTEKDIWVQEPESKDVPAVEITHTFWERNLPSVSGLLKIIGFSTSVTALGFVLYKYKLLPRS
In words: Inhibition of human recombinant MAOA using p-tyramine as substrate incubated for 15 mins by fluorimetric method.

Data set [6] has as its target T4, Amine oxidase [flavin-containing] A. In words: Inhibition of human recombinant MAOA at 100 uM using p-tyramine as substrate incubated for 15 mins by fluorimetric method. To be noted: 0.25 h. The procedure, abridged:
as §1

For data set [7], the target named is T2, Amine oxidase [flavin-containing] B.
The test system of another data set is SH-SY5Y. In words: Neuroprotective activity against rotenone/oligomycin A-induced mitochondrial oxidative stress in human SH-SY5Y cells assessed as increase in cell viability at 0.3 uM after 24 hrs by MTT assay relative to control. In kind it is functional. The procedure, abridged:
(§2)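 SH-SY5Y cells, passage <13, were seeded at 8x10^4/well for 2 days. Then co-incubated 24 h with compound (0.1, 0.3, 1, 3 µM) plus rotenone 30 µM/oligomycin A 10 µM in F-12/EMEM with 1% FBS; 0.1% DMSO vehicle and 10 nM melatonin control. MTT 0.5 mg/ml final, 2 h at 37 °C, formazan in DMSO read at 540 nm. Normalized to untreated control; triplicates of ≥3 cultures, mean ± SEM.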
On the technique in general: Tetrazolium dyes change colour on reduction, which living cells bring about.

A short description of data set [8]: Potentiation of rotenone/oligomycin A-induced mitochondrial oxidative stress in human SH-SY5Y cells at 0.1 to 3 uM after 24 hrs by MTT assay. The data set is classed as ADME, cell-based. In outline:
as §2

Data set [9] concerns the target T1, Cholinesterase. In words: Inhibition of human serum BuChE at 10 uM using butyrylthiocholine as substrate preincubated for 5 mins followed by substrate addition measured for 5 mins by Ellman's method relative to control. In outline:
(§3)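 Spectrophotometric Ellman assay with recombinant human AChE or BuChE from human serum. Percent inhibition is given at a single concentration of 10 µM. Results are mean ± SEM, n = 5.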
On the technique in general: Ellman's reagent forms a yellow product with free thiols.

Data set [10] deals with Beta-secretase 1 (Homo sapiens) (UniProt P56817). The experiment in a line: Inhibition of human BACE1 at 10 uM using Rh-EVNLDAEFK-Quencher as substrate after 60 mins by FRET assay relative to control. The procedure, abridged:
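FRET-based assay on human recombinant BACE-1, run per the manufacturer's protocol; compounds tested at 10 μM, read as percent inhibition.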

The test system of data set [11] is Neural stem cell. In words: Induction of differentiation of C57BL/6 mouse subgranular zone-derived neural stem cell into neuronal phenotype assessed as increase in level of MAP2 expressing cells in neurosphere at 10 uM preincubated for 7 days followed by cell attachment onto poly-L-lysine-coated coverslip in presence of serum and absence of exogenous growth factor for 3 days by DAPI staining-based florescence microscopy. The data set is classed as functional. In outline:
(§4)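 Adult (3-month) male C57BL/6 mouse SGZ dentate gyrus neural stem cells grown as neurospheres for 7 days with compound (10 µM). Then adhered on 100 μg/mL poly-L-lysine coverslips for 3 more days with serum, without exogenous growth factors, compound present. Immunocytochemistry for β-III-tubulin (TuJ) and MAP-2 with Alexa-fluor secondaries and DAPI nuclei, imaged by fluorescence microscopy, inner and distal neurosphere areas.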

The subject of data set [12] is Neural stem cell. The experiment in a line: Induction of differentiation of C57BL/6 mouse subgranular zone-derived neural stem cell into neuronal phenotype assessed as increase in level of beta-3 tubulin expressing cells in neurosphere at 10 uM preincubated for 7 days followed by cell attachment onto poly-L-lysine-coated coverslip in presence of serum and absence of exogenous growth factor for 3 days by DAPI staining-based florescence microscopy. In kind it is functional. The procedure, abridged: as §4

Data set [13] concerns the target T3, Acetylcholinesterase. In words: Inhibition of human recombinant AChE at 10 uM using acetylthiocholine iodide as substrate preincubated for 5 mins followed by substrate addition measured for 5 mins by Ellman's method relative to control. In outline:
as §3

The term IC50 denotes the concentration that inhibits the measured activity by half. Broadly, the inhibition is how much of the control response was suppressed.

Sequence of Beta-secretase 1 (Homo sapiens) (P56817 whole entry): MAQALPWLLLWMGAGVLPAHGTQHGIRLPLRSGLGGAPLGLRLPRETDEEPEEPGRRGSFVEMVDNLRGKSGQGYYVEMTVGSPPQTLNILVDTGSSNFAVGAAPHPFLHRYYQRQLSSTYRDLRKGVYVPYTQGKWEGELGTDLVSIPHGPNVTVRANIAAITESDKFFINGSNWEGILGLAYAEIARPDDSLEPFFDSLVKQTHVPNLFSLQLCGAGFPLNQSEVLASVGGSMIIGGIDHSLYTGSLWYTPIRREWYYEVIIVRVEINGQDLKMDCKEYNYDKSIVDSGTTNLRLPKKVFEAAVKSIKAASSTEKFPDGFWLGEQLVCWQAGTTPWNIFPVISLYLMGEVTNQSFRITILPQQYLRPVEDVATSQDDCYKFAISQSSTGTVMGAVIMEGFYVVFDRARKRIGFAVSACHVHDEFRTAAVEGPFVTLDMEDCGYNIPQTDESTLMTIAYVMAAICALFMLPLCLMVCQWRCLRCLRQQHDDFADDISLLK

`COc1ccc(/C=C/C(=O)NCCC2CCN(Cc3ccccc3)CC2)cc1OC`: in data set [1], the Activity was 0.4 equiv. Also, the IC50 against Cholinesterase [2] was 0.69 µM; on Acetylcholinesterase [4], 0.26 µM; in [5] it was over 100 µM. Further, the inhibition at 100 µM in [3] lay in the range of 45 to 55%.

As to `COc1ccc(/C=C/C(=O)NCCC2CCN(Cc3ccccc3)CC2)cc1`, the values for the IC50 at Cholinesterase [2] and on Acetylcholinesterase [4] were 0.76 µM and 0.49 µM, respectively. In addition, the inhibition at 100 µM in data set [3] and in data set [6] was 45 to 55% throughout.

In the case of `COc1cccc(/C=C/C(=O)NCCC2CCN(Cc3ccccc3)CC2)c1`, the IC50 is 0.98 µM against Cholinesterase [2], over 100 µM in data set [7] and 0.75 µM at Acetylcholinesterase [4]. Moreover, in data set [6], the inhibition at 100 µM lay in the range of 45 to 55%.

For the molecule `COc1cc(/C=C/C(=O)NCCC2CCN(Cc3ccccc3)CC2)ccc1O`, the Activity in the data set with SH-SY5Y was 30 - 35%; in [1], 1.8 equiv; in data set [8] it was “Non-Toxic”. Further, the IC50 is 0.076 µM against Cholinesterase [2], 13.1 µM in [7], 0.39 µM at Acetylcholinesterase [4] and 11.4 µM in [5].

`CN(Cc1ccccc1)Cc1ccc(NC(=O)/C=C/c2cccc(O)c2)cc1`: the Activity in the data set with SH-SY5Y was 30 - 35%; in data set [1], 3.2 equiv; in data set [8] it was “Non-Toxic”. In addition, the inhibition at 100 µM in data set [3] and in [6] was 45 to 55% in each case. For the same molecule, at Acetylcholinesterase [4], the IC50 came to 3.49 µM. On Cholinesterase [9], the inhibition was determined as 46%.

On to `COc1cc(/C=C/C(=O)Nc2cccc(CN(C)Cc3ccccc3)c2)ccc1O`, for which the Activity was 30 - 35% in the data set with SH-SY5Y, 1.4 equiv in [1] and “Non-Toxic” in data set [8]. For the same molecule, the 50% inhibitory concentration (IC50) came to 5.89 µM against Cholinesterase [2], 7.7 µM in data set [7], 5.99 µM at Acetylcholinesterase [4] and 4.5 µM in data set [5]. Also, in [10], the inhibition is 23 to 33%.

Regarding `COc1ccc(/C=C/C(=O)Nc2ccc(CN(C)Cc3ccccc3)cc2)cc1`, the inhibition in data set [10] was 23 to 33%; against Cholinesterase [9], 25%. Moreover, the IC50 in [7] is over 100 µM; on Acetylcholinesterase [4], 5.76 µM; in data set [5] it was over 100 µM.

Consider `O=C(/C=C/c1cccc(O)c1)NCCC1CCN(Cc2ccccc2)CC1`, for which the Activity in data set [1] was determined as 2.2 equiv. Also, the concentration for half-maximal inhibition (IC50) against Cholinesterase [2] was 1.02 µM; in data set [7], over 100 µM; at Acetylcholinesterase [4], 1.12 µM. Besides, the inhibition at 100 µM in [6] was 45 to 55%.

Regarding `O=C(/C=C/c1ccc(O)cc1)NCCC1CCN(Cc2ccccc2)CC1`, the Activity in data set [1] was found to be 1.7 equiv. For the same molecule, the IC50 on Cholinesterase [2] is 0.93 µM; in [7], over 100 µM; on Acetylcholinesterase [4] it was 1.01 µM; in data set [5] it was 57.5 µM.

In the case of `O=C(/C=C/c1ccc(O)c(O)c1)NCCC1CCN(Cc2ccccc2)CC1`, the result in the data set with Neural stem cell [11] and in the data set with Neural stem cell [12] was Active. Further, in data set [1], the Activity was 1 equiv. In addition, the IC50 amounted to 0.69 µM against Cholinesterase [2], 6 µM in data set [7], 1.75 µM on Acetylcholinesterase [4] and 3.5 µM in data set [5].

Turning to `COc1ccc(/C=C/C(=O)Nc2ccc(CN(C)Cc3ccccc3)cc2)cc1OC`, the Activity in data set [1] is 0.4 equiv. The IC50 against Cholinesterase [2] is over 10 µM; on Acetylcholinesterase [4] it was 3.98 µM.

Take `O=C(/C=C/c1ccc(O)cc1O)NCCC1CCN(Cc2ccccc2)CC1`: in [1], the Activity was 1.3 equiv. The IC50 against Cholinesterase [2] is 0.26 µM; in data set [7] it was 8.3 µM; at Acetylcholinesterase [4], 0.99 µM; in [5], 5.5 µM.

Consider `COc1cc(/C=C/C(=O)Nc2ccc(CN(C)Cc3ccccc3)cc2)ccc1O`, for which the Activity in [1] came to 1.5 equiv. In addition, the results for the inhibition (in data set [10]; at Cholinesterase [9]; at Acetylcholinesterase [13]) were 23 to 33%, 45% and 33%, respectively.

Turning to `COc1cccc(/C=C/C(=O)Nc2ccc(CN(C)Cc3ccccc3)cc2)c1`, in [1], the Activity came to 0.6 equiv. Further, the inhibition is 23 to 33% in data set [10] and 35% against Cholinesterase [9]. Besides, the IC50 was over 100 µM in data set [7], 4.67 µM at Acetylcholinesterase [4] and over 100 µM in data set [5].

For the molecule `COc1ccc(/C=C/C(=O)Nc2ccc(CN(C)Cc3ccccc3)cc2)c(OC)c1`, in [1], the Activity is 0.5 equiv. Also, the IC50 was over 10 µM against Cholinesterase [2], over 100 µM in data set [7], 8.73 µM on Acetylcholinesterase [4] and over 100 µM in [5].

With `CN(Cc1ccccc1)Cc1ccc(NC(=O)/C=C/c2ccc(O)cc2)cc1`, the Activity in data set [1] is 1.8 equiv. The figures for the IC50 in data set [7] and in [5] were 29 µM and 29.7 µM, respectively. The inhibition is 30% at Cholinesterase [9] and 46% on Acetylcholinesterase [13].

Turning to `COc1ccc(/C=C/C(=O)NCCC2CCN(Cc3ccccc3)CC2)c(OC)c1`, the IC50 is 4.39 µM against Cholinesterase [2], over 100 µM in [7], 0.63 µM at Acetylcholinesterase [4] and over 100 µM in data set [5].
